Shown are actives, neighbours in structure and some others; about 3.1% of the full set was active somewhere.
Ecoli rRNA inh: inhibits bacterial ribosomal RNA function over humanized ribosomes. AID 720706. 350,000 compounds, 1.6% hits. E. coli WT GFP vs humanized-ribosome RFP mutants, fluorescence, 24 h; active compounds read low; DMSO median 0, no signal -100. GFP signal change (wild-type ribosome), % (concentration not given with the values);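 active means significant combined selectivity score with lowered wild-type GFP, culture density cut under 30%, mutant RFP and density less affected; inactive means any of these conditions unmet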
Cneo AK release: causes C. neoformans cell lysis; 360,000 compounds, 0.2% hits; lysis activity, % at 15 µM; adenylate kinase release luminescence, 4 h; normalised: neutral wells 0, clomiphene wells 100;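 active means mean lysis activity across replicates of at least 80%, whatever share of replicates individually reach that level; inactive means mean lysis activity below 80%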
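Material: C. neoformans cells; Schedule: 4 h static compound exposure, 37 °C, read 1 h post-reagent; Measured by: adenylate kinase release luminescence; Read-out: signal increase indicating cell lysis; Controls: Clomiphene as positive lysis control.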
E-selectin induc: induces E-selectin expression in human endothelial cells. HUVEC E-selectin immunofluorescence imaging; normalized: neutral wells 0, TNF-alpha wells 100. 260,000 compounds, 0.37% hits. P16581. AID 686992. activation, % at 7.58 µM;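 active means mean E-selectin-positive cell signal at least 10% of the positive control, reached in at least 60% of replicates, without over 20% cell loss; inconclusive means no rule given, readout overlaps actives, possibly toxicity-flagged; inactive means the rest, including those meeting only one limit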
Target sequence (P16581 whole entry, looked up): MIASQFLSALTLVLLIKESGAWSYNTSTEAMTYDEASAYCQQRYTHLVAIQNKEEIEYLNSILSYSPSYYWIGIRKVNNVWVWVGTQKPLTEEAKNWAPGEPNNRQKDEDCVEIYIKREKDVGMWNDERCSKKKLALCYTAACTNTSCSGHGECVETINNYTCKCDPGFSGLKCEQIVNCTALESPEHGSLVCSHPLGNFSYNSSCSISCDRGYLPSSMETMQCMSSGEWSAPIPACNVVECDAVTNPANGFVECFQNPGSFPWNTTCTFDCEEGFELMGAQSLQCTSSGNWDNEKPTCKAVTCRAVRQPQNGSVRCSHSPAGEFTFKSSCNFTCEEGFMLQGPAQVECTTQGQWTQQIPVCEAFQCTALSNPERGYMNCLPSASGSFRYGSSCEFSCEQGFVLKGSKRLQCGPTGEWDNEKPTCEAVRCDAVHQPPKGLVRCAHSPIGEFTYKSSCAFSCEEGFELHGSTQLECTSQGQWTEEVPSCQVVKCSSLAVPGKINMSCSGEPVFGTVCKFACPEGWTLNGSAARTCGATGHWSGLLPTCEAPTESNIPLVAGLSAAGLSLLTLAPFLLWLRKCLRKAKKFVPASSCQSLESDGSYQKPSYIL
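material = human umbilical vein endothelial cells (HUVEC), E-selectin induction | quantity = 3,000 cells/well | medium = EGM-2 growth medium on 0.1% gelatin-coated wells | technique = immunofluorescence imaging | read-out basis = % PE-positive cells | control set = TNF-alpha positive control, DMSO neutral control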
DENV2 CPE rescue: DENV2-induced cell death inhibition | 350,000 compounds, 1.7% hits | CPE inhibition, % at 9.99 µM | AID 651640 | DENV2-infected cells, cytopathic effect rescue, plate reader; in the data active means CPE inhibition above about 20%, passing the limit was not always enough; inconclusive means no clear call, values can overlap the other calls; tested in BHK-21 cells
miR-122 sensor: blocks miR-122 activity in Huh7 sensor cells | activation (reporter increase), % at 12.5 µM | 340,000 compounds, 0.3% hits | Huh7 miR-122 Renilla luciferase sensor, 48 h; neutral wells = 0, positive control = 100;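 active means mean replicate activation score at least 90 and every replicate individually at or above 90; inconclusive means only one of the two criteria met; inactive means neither criterion met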;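 further: higher luciferase means less miR-122 activity so hits act as miR-122 inhibitors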
Hits are given with their value; 0 = inactive; ? = inconclusive; - = not tested or not shown; [ ] = another dose, or the depositor's remark.

SMILES	Ecoli rRNA inh	Cneo AK release	E-selectin induc	DENV2 CPE rescue	miR-122 sensor
Cc1ccccc1S(=O)(=O)N1CC[C@@H]2[C@H]1c1cc(Br)ccc1N(C)[C@H]2CO	0	0	0	66	0
N#CC(Cc1ccccc1OC(F)F)c1nc2ccccc2[nH]1 (stereo not drawn)	0	-	-	25	-
O=C(Cn1ncc(Cl)c(Cl)c1=O)Nc1ccc2c(c1)OCO2	0	0	-	?	0
CN(C)CCCNC(=O)C[C@H]1CC[C@H]2[C@@H](COc3ccc(NC(=O)CN(C)C)cc3C(=O)N2C)O1	0	-	-	-	-
CO[C@@H]1CN(C)C(=O)c2cc(NC(C)=O)ccc2OC[C@@H](C)N(Cc2cccc(F)c2)C[C@@H]1C	0	-	0	-	-
Cc1ccc(-c2nnc(SCC(=O)N3c4ccccc4NC(=O)C3(C)C)n2N)cc1	-	0	-	-	0
CO[C@H]1CN(C)C(=O)c2ccc(NC(=O)NC(C)C)cc2OC[C@H](C)N(C(=O)NC(C)C)C[C@H]1C	0	0	0	0	0
C[C@H](CO)N1C[C@H](C)[C@H](CN(C)CC2CC2)Oc2c(NC(=O)C3CC3)cccc2C1=O	0	0	64	0	0
Cc1noc(C)c1S(=O)(=O)Nc1ccc2c(c1)C(=O)N([C@H](C)CO)C[C@H](C)[C@H](CN(C)Cc1ccncc1)OCCCC[C@@H](C)O2	0	0	0	26.2	0
O=C(C1CC1)N1CC[C@H]2[C@H](CO)Nc3ccc(-c4ccc(F)cc4)cc3[C@H]21	0	0	0	0	0
C[C@@H]1CN([C@@H](C)CO)C(=O)c2cccc(NC(=O)C3CCOCC3)c2O[C@H]1CN(C)Cc1ccc(Oc2ccccc2)cc1	0	0	0	0	0
C[C@H]1CN([C@@H](C)CO)C(=O)c2cc(-c3ccc(C#N)cc3)cnc2O[C@H]1CN(C)Cc1cncnc1	0	-	0	-	-
C[C@@H]1CN([C@@H](C)CO)C(=O)c2cc(NC(=O)Cc3ccccc3)ccc2O[C@@H](C)CCCCO[C@@H]1CN(C)C(=O)Nc1cccc2ccccc12	0	0	0	0	0
CO[C@H]1CN(C)C(=O)c2ccc(NC(=O)CC(F)(F)F)cc2OC[C@@H](C)N(C(=O)c2ccccc2F)C[C@H]1C	0	-	0	62	-
N#Cc1cccc(-c2ccc(C3[C@H]4CNC[C@@H]3N4Cc3ccc4c(c3)OCO4)cc2)c1 (stereo partly drawn)	0	-	0	0	-
Cc1noc(C)c1S(=O)(=O)Nc1ccc2c(c1)C(=O)N([C@@H](C)CO)C[C@H](C)[C@H](CN(C)Cc1ccc(C(=O)O)cc1)OCCCC[C@@H](C)O2	0	0	0	49.7	0
COCC(=O)N1[C@@H](C#N)[C@@H](c2ccc(C#Cc3ccccc3F)cc2)[C@@H]1CO	0	0	0	0	-
C[C@H]1CCCCO[C@H](CN(C)C(=O)Nc2ccc3c(c2)OCO3)[C@@H](C)CN([C@@H](C)CO)C(=O)c2cc(NC(=O)NC3CCCCC3)ccc2O1	0	0	0	85	0
O=C(Nc1ccccc1)c1cc([N+](=O)[O-])ccc1NC1CCCCC1	0	0	-	0	123
Nc1ccccc1N=Cc1ccc(-c2cccc(Cl)c2)o1	-26	0	-	0	0
Cc1ccc(NC(=O)c2ccc(=O)[nH]n2)cc1S(=O)(=O)Nc1ccccc1Cl	-	0	-	0	0
C[C@H]1CN([C@@H](C)CO)C(=O)c2cc(-c3ccc(F)cc3)cnc2O[C@@H]1CN(C)C(=O)Nc1ccc(F)cc1	0	-	0	-	0
C[C@@H]1CN([C@@H](C)CO)C(=O)Cc2cc(NC(=O)Cn3cnnn3)ccc2O[C@@H]1CN(C)C(=O)Nc1ccc2c(c1)OCO2	0	0	0	23.4	0
COc1ccc(CN(C)C[C@H]2OCCCC[C@@H](C)Oc3ccc(NS(=O)(=O)c4ccc(F)cc4)cc3C(=O)N([C@@H](C)CO)C[C@@H]2C)cc1	0	0	-	?	0
COc1ccc(CN2CCN(C(=O)c3cc(-c4cccnc4)nc4ccc(Cl)cc34)CC2)c(OC)c1OC	-23	0	-	0	0
SMILES	Ecoli rRNA inh	Cneo AK release	E-selectin induc	DENV2 CPE rescue	miR-122 sensor
Cc1ccc(-c2csc(NC(=O)CCNC(=O)c3ccco3)n2)cc1	-36	-	0	0	-
C[C@@H]1CCCCO[C@H](CN(C)Cc2ccc(C(=O)Nc3ccccc3N)cc2)[C@@H](C)CN([C@H](C)CO)C(=O)c2cc(N(C)C)ccc2O1	0	-	-	-	-
Nc1ncc(-c2ccc(F)cc2)nc1N1CCN(CCO)CC1	0	0	0	27.2	0
Cc1ccc(NC(=O)c2ccc(NCCCN3CCC(C)CC3)c([N+](=O)[O-])c2)cc1F	-25	-	0	-	-
C[C@H](CO)N1C[C@H](C)[C@H](CN(C)S(C)(=O)=O)Oc2c(NC(=O)c3cnccn3)cccc2C1=O	0	0	0	0	0
COc1cccc(CNC(=O)c2cc3c(c(-c4cccc(-c5ccc(C#N)cc5)c4)n2)[C@H](CCO)N([S@@](=O)C(C)(C)C)C3)c1	0	0	60	0	-
CN(C)c1ccc(/C=C/c2ccc3ccccc3[n+]2C)cc1	-	0	-	-	0
COC(=O)C[C@H]1CC[C@@H]2[C@@H](COc3ccc(NC(=O)c4ccccc4OC)cc3C(=O)N2C)O1	0	0	0	0	0
Cc1noc(C)c1NC(=O)N(C)C[C@@H]1Oc2c(cccc2N(C)C)C(=O)N([C@H](C)CO)C[C@@H]1C	0	0	0	24	0
CCCCNC(=O)C1(C)CCN1C(=O)c1cc(-c2cccs2)oc1C (stereo not drawn)	0	0	-	33	0
O=C(C[C@@H]1C=C[C@@H](NC(=O)C2CC2)[C@@H](CO)O1)NCCc1cscn1	0	-	0	0	-
COc1cccc(N2CCN(C(=O)c3ccc(CS(=O)Cc4ccccc4Cl)o3)CC2)c1 (stereo not drawn)	-31.4	0	0	0	0
C[C@H](CO)N1C[C@H](C)[C@H](CN(C)Cc2ccccc2)OCCCC[C@H](C)Oc2ccc(NC(=O)Nc3ccc(C(F)(F)F)cc3)cc2C1=O	-	0	0	0	0
Cc1noc(C)c1S(=O)(=O)Nc1ccc2c(c1)C(=O)N([C@@H](C)CO)C[C@H](C)[C@H](CN(C)C(=O)CCCN(C)C)OCCCC[C@H](C)O2	0	0	0	73	0
C[C@@H]1CN([C@H](C)CO)C(=O)CCCn2nncc2CO[C@@H]1CN(C)C(=O)Nc1ccccc1	0	0	0	0	0
COc1ccc2c3c([nH]c2c1)[C@H](CO)N(Cc1ccccc1)CC31CCN(C(=O)Cc2ccccc2)CC1	0	-	0	0	-
C[C@H]1CN([C@@H](C)CO)C(=O)CCCn2cc(nn2)CO[C@H]1CN(C)Cc1ccc(C(=O)O)cc1	0	-	0	25	-
C[C@H](CO)N1C[C@H](C)[C@H](CN(C)CC2CCCCC2)Oc2c(NC(=O)Nc3ccc(F)cc3)cccc2C1=O	0	0	0	0	0
C[C@H](CO)N1C[C@H](C)[C@@H](CN(C)C(=O)CN(C)C)Oc2cc(Br)ccc2S1(=O)=O	0	0	0	33	0
CC(=O)N1CC2(C1)[C@@H](c1ccc(-c3ccc(F)cc3)cc1)[C@@H](CO)N2C(C)=O	0	-	0	78	-
O=C(Nc1ccccc1F)N1C[C@H]2[C@@H](c3ccccc31)[C@@H](CO)N2C(=O)c1ccc(F)cc1	0	0	0	0	240[16.7 µM]
CNC[C@H]1Oc2ccccc2C(=O)N(C)C[C@@H]1C	0	-	-	-	-
C[C@H](CO)N1C[C@H](C)[C@@H](CN(C)C(=O)Nc2cccc3ccccc23)Oc2ccc(NC(=O)Cc3cn(C)c4ccccc34)cc2CC1=O	0	0	0	0	0
CCN1C(=O)[C@H]2[C@@H](c3ccc(C)cc3)N[C@]3(CCCN(Cc4ccc(Cl)cc4)C3=O)[C@H]2C1=O	-20	-	0	0	0
C[C@@H]1CN([C@@H](C)CO)C(=O)c2cc(NC(=O)C3CC3)ccc2O[C@H]1CN(C)Cc1ccc2c(c1)OCO2	0	101	0	0	0
SMILES	Ecoli rRNA inh	Cneo AK release	E-selectin induc	DENV2 CPE rescue	miR-122 sensor
CNC[C@@H]1Oc2ccc(NS(=O)(=O)c3ccc(Cl)cc3)cc2CC(=O)N([C@@H](C)CO)C[C@@H]1C	0	0	0	41	0
C[C@@H]1CN([C@H](C)CO)C(=O)c2cccc(NC(=O)C3CCCCC3)c2O[C@H]1CN(C)Cc1ccc(C(=O)Nc2ccccc2N)cc1	0	0	0	0	0
Cc1ncc(CSc2nnnn2-c2ccccc2)c(N)n1	-21	0	-	0	0
O=C(/C=C/Nc1ccccc1C(F)(F)F)c1ccco1	-21.6	0	0	0	0
O=C(N[C@H]1CC[C@H](CCNC(=O)C2CCCC2)O[C@@H]1CO)c1ccncc1	0	0	0	25	0
C[C@@H]1CCCCO[C@H](CN(C)C(=O)NC2CCCCC2)[C@@H](C)CN([C@@H](C)CO)C(=O)c2cc(NC(=O)NC3CCCCC3)ccc2O1	0	0	0	47	0
CCOc1ccc(-c2c[n+]3c(n2-c2ccccc2)CCCCC3)cc1	-39	-	0	0	-
CC(C)=CCOc1c2ccoc2c(OCC=C(C)C)c2oc(=O)ccc12	0	0	-	0	0
